Experimental data reported in ChEMBL document CHEMBL1127497, “Studies on antiulcer drugs. 7. 2-Guanidino-4-pyridylthiazoles as histamine H2-receptor antagonists with potent gastroprotective effects against nonsteroidal antiinflammatory drug-induced injury” (J Med Chem, 1994).

Assays:
Canis familiaris [1] = test: Evaluated against tetragastrin stimulated gastric acid secretion in conscious Hiedenhain-pouch dogs at a dose of 0.32 mg/kg, po; type: functional; conditions: Canis lupus familiaris, Stomach
Summary of the method: (§1)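 Beagle Heidenhain-pouch dogs, 8–13 kg, oral dosing. Acid concentration titrated to pH 7 with 0.1 N NaOH; total acid output is volume × concentration. Change is relative to predosing output. ED50 by probit from three or four doses, three or four dogs per dose.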

[2] = target: Histamine H2 receptor (Cavia porcellus) (UniProt P47747); test: H2 receptor antagonistic activity against histamine stimulated chronotropic response in isolated guinea pig right atrium at 1x10E-6 g/mL.; type: functional, tissue-based; conditions: Cardiac atrium
Summary of the method: (§2)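 Guinea pig atrial strip under 0.3–0.6 g tension in Tyrode solution, 30 °C, gassed with 95% O2-5% CO2. Beating rate recorded. Histamine HCl 1 × 10-6 g/mL given; after washout, test compound added (single-concentration screen 1 × 10-6 g/mL) and histamine response compared before and 30 min after dosing. IC50 from three doses by probit analysis, three atria per dose.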

Rattus norvegicus [3] = test: Inhibition of aspirin induced gastric lesions in rats after peroral dose of 32 mg/kg; type: functional; conditions: Stomach, route oral
Summary of the method: (§3)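 Male SD rats (~200 g), fasted 24 h. Test compound given orally in 0.1% MC, then aspirin 200 mg/kg in 0.2 N HCl/0.1% MC (10 mL/kg) orally 30 min later. Rats killed 1 h after aspirin. Ulcer index is the summed lesion length (mm); % inhibition is relative to controls. Seven rats per group for screening; ED50 by probit from three doses, ten rats per dose.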

Rattus norvegicus [4] = test: Inhibition of histamine stimulated gastric acid secretion in lumen perfused anaesthetized rats after 1 mg/kg intravenous dose; type: functional; conditions: Stomach
Summary of the method: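 Male SD rats (~250 g), fasted 24 h, urethane 1.25 g/kg ip. Stomach lumen perfused with saline; perfusate titrated with 25 mM NaOH. Histamine infused iv at 3 mg/kg/h. At plateau, compound given iv at 1 mg/kg. Result expressed as maximal inhibition of acid output; n = 2.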

Canis familiaris [5] = test: Effective dose against tetragastrin stimulated gastric acid secretion in conscious Hiedenhain-pouch dogs after peroral administration; type: functional; conditions: Canis lupus familiaris, Stomach, po; summary of the method: as §1
Rattus norvegicus [6] = test: Effective dose against indomethacin induced gastric lesions in rats after peroral administration; type: functional; conditions: Stomach, po
Summary of the method: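 Male SD rats (~200 g), fasted 24 h, dosed orally with test compound in 0.1% MC, ten per group. Indomethacin 5 mg/kg in 0.1% MC given orally 30 min later, then 0.35 N HCl (5 mL/kg) orally after 1 h. Killed 1 h after that. Ulcer index is the summed lesion length. ED50 by probit from three doses.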

Rattus norvegicus [7] = test: Effect on gastric mucosal blood flow 15 minutes before dosing of HCl and aspirin after drug dosing at 32 mg/kg intragastrically; type: functional, Gastric mucosa; conditions: route intragastric
Summary of the method: (§4)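 Male rats, five per group, test drug suspended in 0.1% MC given intragastrically. Aspirin 200 mg/kg in 0.2 N HCl/0.1% MC (0.2 mL) given ig 15 min later. […] Reported as mean ± SEM and % of initial.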

Rattus norvegicus [8] = test: Effect on gastric mucosal blood flow 30 minutes after administration of HCl and aspirin after drug dosing at 10 mg/kg intragastrically; type: functional, Gastric mucosa; conditions: route intragastric; summary of the method: as §4
Rattus norvegicus [9] = test: Effect on gastric mucosal blood flow 30 minutes after administration of HCl and aspirin after drug dosing at 32 mg/kg intragastrically; type: functional, Gastric mucosa; conditions: route intragastric; summary of the method: as §4
Rattus norvegicus [10] = test: Effect on gastric mucosal blood flow 60 minutes after administration of HCl and aspirin after drug dosing at 10 mg/kg intragastrically; type: functional, Gastric mucosa; conditions: route intragastric; summary of the method: as §4
Rattus norvegicus [11] = test: Effect on gastric mucosal blood flow 60 minutes after administration of HCl and aspirin after drug dosing at 32 mg/kg intragastrically; type: functional, Gastric mucosa; conditions: route intragastric; summary of the method: as §4
Rattus norvegicus [12] = test: Effect on gastric mucosal blood flow at basal value which is 15 minutes before dosing of drugs at 10 mg/kg intragastrically; type: functional, Gastric mucosa; conditions: route intragastric; summary of the method: as §4
Rattus norvegicus [13] = test: Effect on gastric mucosal blood flow 15 minutes before dosing of HCl and aspirin after drug dosing at 10 mg/kg intragastrically; type: functional, Gastric mucosa; conditions: route intragastric; summary of the method: as §4
Rattus norvegicus [14] = test: Effective dose against aspirin induced gastric lesions in rats after peroral administration; type: functional; conditions: Stomach, po; summary of the method: as §3
Rattus norvegicus [15] = test: Effect on gastric mucosal blood flow at basal value which is 15 minutes before dosing of drugs at 32 mg/kg intragastrically; type: functional, Gastric mucosa; conditions: route intragastric; summary of the method: as §4
Rattus norvegicus [16] = test: Evaluated for inhibition of basal gastric acid secretion in pyolus-ligated rats after intraduodenal administration; conditions: Stomach, id
Histamine H2 receptor = Histamine H2 receptor (Cavia porcellus, UniProt P47747); test: Compound was tested for H2 receptor antagonistic activity against histamine stimulated chronotropic response in isolated guinea pig right atrium; type: functional, tissue-based, Cardiac atrium; summary of the method: as §2
Sequence of Histamine H2 receptor (P47747 whole entry): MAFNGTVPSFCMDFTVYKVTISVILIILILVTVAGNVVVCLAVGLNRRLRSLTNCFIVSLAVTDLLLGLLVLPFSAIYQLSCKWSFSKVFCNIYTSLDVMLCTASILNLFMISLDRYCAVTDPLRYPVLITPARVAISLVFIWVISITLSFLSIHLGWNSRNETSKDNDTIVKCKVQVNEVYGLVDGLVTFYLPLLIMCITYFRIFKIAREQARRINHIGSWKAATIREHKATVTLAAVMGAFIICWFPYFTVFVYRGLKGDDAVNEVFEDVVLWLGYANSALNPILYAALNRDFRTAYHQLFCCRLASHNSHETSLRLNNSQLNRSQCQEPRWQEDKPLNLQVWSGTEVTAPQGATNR

Sequence of Histamine H2 receptor (Cavia porcellus) (P47747 whole entry): as above

Compound	inhibition [2]	inhibition in vivo at 32 mg/kg (Rattus norvegicus [3])	inhibition in vivo at 1 mg/kg (Rattus norvegicus [4])	further results
N=C(N)Nc1nc(-c2cccc(CNC(N)=O)n2)cs1	100%	34%	98%	inhibition in vivo at 0.32 mg/kg (Canis familiaris [1]): 78%
CSCC(=O)NCc1cccc(-c2csc(N=C(N)N)n2)n1	37%	80%	4%	–
N=C(N)Nc1nc(-c2cccc(CNC(=O)C3CC3)n2)cs1	60%	62%	91%	inhibition in vivo at 0.32 mg/kg (Canis familiaris [1]): 48%
CS(=O)(=O)NCc1cccc(-c2csc(N=C(N)N)n2)n1	50%	60%	46%	–
N=C(N)Nc1nc(-c2cccc(CNC=O)n2)cs1	46%	57%	83%	–
NC(N)=Nc1nc(CSCC/C(N)=N/S(N)(=O)=O)cs1 [FAMOTIDINE]	87%	22%	96%	inhibition in vivo at 0.32 mg/kg (Canis familiaris [1]): 96%; ED50 (Canis familiaris [5]): 0.042 mg/kg; ED50 (Rattus norvegicus [6]): > 100 mg/kg; Flow rate (Rattus norvegicus [7]): 60.5 ml min-1 100g-1; Flow rate (Rattus norvegicus [8]): 62.5 ml min-1 100g-1; Flow rate (Rattus norvegicus [9]): 46.9 ml min-1 100g-1; Flow rate (Rattus norvegicus [10]): 50.5 ml min-1 100g-1; Flow rate (Rattus norvegicus [11]): 43.4 ml min-1 100g-1; Flow rate (Rattus norvegicus [12]): 68.6 ml min-1 100g-1; Flow rate (Rattus norvegicus [13]): 73 ml min-1 100g-1; ED50 (Rattus norvegicus [14]): > 100 mg/kg; Flow rate (Rattus norvegicus [15]): 58.4 ml min-1 100g-1; ED50 (Rattus norvegicus [16]): 3.5 mg/kg
CN/C(=C\[N+](=O)[O-])NCc1cccc(-c2csc(N=C(N)N)n2)n1	-14%	-27%	18%	–
N=C(N)Nc1nc(-c2cccc(CNC(=O)C3CCCCC3)n2)cs1	23%	62%	23%	–
C/N=C(/NCc1cccc(-c2csc(N=C(N)N)n2)n1)NS(C)(=O)=O	29%	10%	24%	–
N=C(N)Nc1nc(-c2ccc(CC(=N)NS(N)(=O)=O)o2)cs1	84%	49%	99%	inhibition in vivo at 0.32 mg/kg (Canis familiaris [1]): 92%
CC(=O)Nc1cccc(-c2csc(N=C(N)N)n2)n1	–	43%	16%	–
N=C(N)Nc1nc(-c2cccc(CC(=N)NS(N)(=O)=O)n2)cs1	–	16%	42%	–
NC(N)=Nc1nc(CSCCC(N)=NS(N)(=O)=O)cs1 [FAMOTIDINE]	–	–	–	IC50 (Histamine H2 receptor): 300 nM
C/N=C(\NC#N)NCc1cccc(-c2csc(N=C(N)N)n2)n1	43%	37%	15%	–
N=C(N)Nc1nc(-c2cccc(CNC(=O)CSCc3ccco3)n2)cs1	76%	49%	16%	–
N=C(N)Nc1nc(-c2cccc(CNC(=O)C3CCC(=O)CC3)n2)cs1	2%	62%	37%	–
N=C(N)Nc1nc(-c2cccc(CNC(=O)C(F)(F)F)n2)cs1	72%	43%	43%	–

Compound	inhibition [2]	inhibition in vivo at 32 mg/kg (Rattus norvegicus [3])	inhibition in vivo at 1 mg/kg (Rattus norvegicus [4])	further results
CCCC(=O)NCc1cccc(-c2csc(N=C(N)N)n2)n1	25%	56%	71%	–
N=C(N)Nc1nc(-c2cccc(CNC(=O)c3ccco3)n2)cs1	13%	69%	34%	–
N=C(N)Nc1nc(-c2cccc(CNC(=O)C3CCCCCC3)n2)cs1	13%	93%	43%	inhibition in vivo at 0.32 mg/kg (Canis familiaris [1]): 67%
N=C(N)Nc1nc(-c2cccc(CNC(=O)C3CCCO3)n2)cs1 (stereo not given)	7%	66%	6%	–
CC(=O)NCc1cncc(-c2csc(N=C(N)N)n2)c1	22%	42%	10%	–
N=C(N)Nc1nc(-c2cccc(CNC(=O)C3CCOC3)n2)cs1 (stereo not given)	32%	42%	51%	–
CC(C)C(=O)NCc1cccc(-c2csc(N=C(N)N)n2)n1	62%	65%	21%	–
CNC(=O)NCc1cccc(-c2csc(N=C(N)N)n2)n1	86%	57%	79%	–
CC(=O)NCc1cc(-c2csc(N=C(N)N)n2)ccn1	–	42%	40%	–
CCS(=O)(=O)N/C=N\Cc1cccc(-c2csc(N=C(N)N)n2)n1	4%	1%	-18%	–
N=C(N)Nc1nc(-c2cccc(CNC(=O)C3CCC3)n2)cs1	2%	82%	61%	–
N=C(N)Nc1nc(-c2cccc(CNC(=O)C3CCCC3)n2)cs1	32%	92%	67%	inhibition in vivo at 0.32 mg/kg (Canis familiaris [1]): 22%
CCCNC(=O)NCc1cccc(-c2csc(N=C(N)N)n2)n1	82%	42%	90%	–
CCNC(=O)NCc1cccc(-c2csc(N=C(N)N)n2)n1	52%	34%	91%	–
CC(=O)NCCc1cccc(-c2csc(N=C(N)N)n2)n1	3%	31%	58%	–
CCC(=O)NCc1cccc(-c2csc(N=C(N)N)n2)n1	72%	70%	81%	inhibition in vivo at 0.32 mg/kg (Canis familiaris [1]): 50%
CC(C)(C)C(=O)NCc1cccc(-c2csc(N=C(N)N)n2)n1	–	58%	22%	–
